ChEMBL document CHEMBL4043300, “2 H-1,2,3-Triazole-Based Dipeptidyl Nitriles: Potent, Selective, and Trypanocidal Rhodesain Inhibitors by Structure-Based Design” (J Med Chem, 2018)
In brackets after ≈: the same amount, converted by molar mass.

What was measured:
[1] = tested on: Trypanosoma brucei rhodesiense; test: Antitrypanosomal activity against bloodstream form of Trypanosoma brucei rhodesiense STIB 900 assessed as parasite growth inhibition after 48 hrs by Alamar blue assay; type: functional; settings: STIB 900, 48 h
Outline: (§1)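 Bloodstream STIB 900 trypomastigotes, 1x10⁴ per well, exposed to eleven 3-fold serial dilutions at 37 °C/5% CO₂ for the stated pulse time. Parasites were then pelleted and washed four times, and an aliquot was regrown 72 h drug-free in triplicate plates. Resazurin was added for 2–4 h, fluorescence read at ex 536/em 588 nm, and IC50 taken by linear regression of sigmoidal curves. Melarsoprol served as control.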

[2] = tested on: Trypanosoma brucei rhodesiense; test: Antitrypanosomal activity against bloodstream form of Trypanosoma brucei rhodesiense STIB 900 assessed as parasite growth inhibition after 16 hrs by Alamar blue assay; type: functional; settings: STIB 900, 16 h; outline: as §1
[3] = tested on: Trypanosoma brucei rhodesiense; test: Antitrypanosomal activity against bloodstream form of Trypanosoma brucei rhodesiense STIB 900 assessed as parasite growth inhibition after 2 hrs by Alamar blue assay; type: functional; settings: STIB 900, 2 h; outline: as §1
[4] = tested on: Trypanosoma brucei rhodesiense; test: Antitrypanosomal activity against bloodstream form of Trypanosoma brucei rhodesiense STIB 900 assessed as parasite growth inhibition after 6 hrs by Alamar blue assay; type: functional; settings: STIB 900, 6 h; outline: as §1
[5] = tested on: Trypanosoma brucei rhodesiense; test: Antitrypanosomal activity against bloodstream form of Trypanosoma brucei rhodesiense STIB 900 assessed as parasite growth inhibition after 72 hrs by Alamar blue assay; type: functional; settings: STIB 900, 72 h
Outline: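 Standard 72 h growth-inhibition assay with STIB 900 bloodstream trypomastigotes and Alamar Blue read-out. Value is the mean of at least 2 measurements.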

[6] = tested on: Trypanosoma brucei rhodesiense; test: Antitrypanosomal activity against bloodstream form of Trypanosoma brucei rhodesiense STIB 900 assessed as parasite growth inhibition after 24 hrs by Alamar blue assay; type: functional; settings: STIB 900, 24 h; outline: as §1
Procathepsin L = Procathepsin L (Homo sapiens, UniProt P07711); test: Inhibition of human CatL using Cbz-Phe-Arg-AMC as substrate measured over 30 mins by fluorimetric method
Procathepsin L, sequence (P07711 whole entry): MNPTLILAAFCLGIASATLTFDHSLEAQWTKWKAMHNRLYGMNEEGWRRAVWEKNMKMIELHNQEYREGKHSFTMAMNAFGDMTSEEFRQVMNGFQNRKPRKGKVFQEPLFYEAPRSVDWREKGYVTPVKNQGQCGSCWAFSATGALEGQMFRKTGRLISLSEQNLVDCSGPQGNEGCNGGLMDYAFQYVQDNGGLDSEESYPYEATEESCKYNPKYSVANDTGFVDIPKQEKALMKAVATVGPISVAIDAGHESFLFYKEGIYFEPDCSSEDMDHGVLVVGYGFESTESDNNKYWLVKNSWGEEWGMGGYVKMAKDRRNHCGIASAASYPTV
Outline: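 Human cathepsin L in a fluorimetric assay in 50 mM Tris pH 6.5, 5 mM EDTA, 200 mM NaCl, 0.005% Brij35 at 25 °C. Ki was calculated from IC50 by Cheng-Prusoff. Value is the average of two measurements, each in duplicate.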

L6 = test: Cytotoxicity against rat L6 cells after 72 hrs by Alamar blue assay; type: cell-based; settings: L6, 72 h
Outline: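 Rat skeletal myoblast L6 cells in an Alamar Blue growth-inhibition assay. Value is the mean of at least 2 measurements.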

Rhodesain = Rhodesain (Trypanosoma brucei rhodesiense, UniProt Q95PM0); test: Inhibition of Trypanosoma brucei rhodesiense rhodesain using Cbz-Phe-Arg-AMC as substrate by fluorimetric method
Rhodesain, sequence (Q95PM0 whole entry): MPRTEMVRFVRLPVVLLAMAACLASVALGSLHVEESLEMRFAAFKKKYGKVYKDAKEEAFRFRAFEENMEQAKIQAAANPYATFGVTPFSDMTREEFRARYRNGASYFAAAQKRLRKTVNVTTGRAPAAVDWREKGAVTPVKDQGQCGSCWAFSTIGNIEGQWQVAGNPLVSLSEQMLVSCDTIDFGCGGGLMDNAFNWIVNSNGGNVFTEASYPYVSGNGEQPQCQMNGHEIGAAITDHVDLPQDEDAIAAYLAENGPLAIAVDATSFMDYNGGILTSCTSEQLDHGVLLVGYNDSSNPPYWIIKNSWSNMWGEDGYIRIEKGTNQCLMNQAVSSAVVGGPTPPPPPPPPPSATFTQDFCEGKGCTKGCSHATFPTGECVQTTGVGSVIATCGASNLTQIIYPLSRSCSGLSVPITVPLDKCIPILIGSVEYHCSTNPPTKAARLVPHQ
Outline: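 Fluorescence-based assay run at 25 °C in 50 mM sodium acetate pH 5.5 with 5 mM EDTA, 200 mM NaCl and 0.005% Brij35. IC50 values were converted to Ki with the Cheng-Prusoff equation. Values are the average of two measurements, each done in duplicate.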

[7] = Selectivity index, ratio of Ki for human CatL to Ki for Trypanosoma brucei rhodesiense rhodesain
Outline: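 Ki(hCatL)/Ki(RD). Fluorimetric assays at 25 °C: RD in 50 mM sodium acetate pH 5.5; hCatL in 50 mM Tris pH 6.5; both buffers with 5 mM EDTA, 200 mM NaCl, 0.005% Brij35. Ki derived from IC50 by Cheng-Prusoff. Each value is the mean of two measurements, each done in duplicate.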

[8] = Solubility of the compound at pH 6.5 by LYSA; type: physicochemical; settings: buffer
Outline: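 Lyophilization solubility assay at pH 6.5.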

[9] = Octanol-water intrinsic distribution co-efficient, log D of the compound at 100 uM at pH 7.4 after 16 to 22 hrs by CAMDIS assay; type: physicochemical
Outline: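 Octanol/aqueous buffer (pH 7.4) intrinsic distribution coefficient measured in the CAMDIS carrier-mediated distribution system.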

[10] = Selectivity index, ratio of IC50 for rat L6 cells to IC50 for bloodstream form of Trypanosoma brucei rhodesiense STIB 900; type: toxicity; settings: read-out: Ratio IC50
Outline: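 Ratio of L-6 rat skeletal myoblast IC50 to T. b. rhodesiense STIB 900 bloodstream trypomastigote IC50, both from Alamar Blue growth-inhibition assays. Each IC50 is the mean of at least 2 measurements.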

[11] = tested on: Trypanosoma brucei rhodesiense; test: Antitrypanosomal activity against bloodstream form of Trypanosoma brucei rhodesiense STIB 900 infected in NMRI mouse assessed as reduction of parasitemia at 50 mg/kg, po administered for 3 consecutive days starting 1 day post infection measured at 24 hrs post last dose relative to control; type: functional; set-up: scale not given: the % may be the effect or the level left
Outline: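 Female mice infected with STIB900 were dosed orally at 50 mg/kg/day on three consecutive days, starting 1 day post-infection. Compound was in 100% DMSO diluted 10-fold in distilled water, given at 0.1 mL/10 g. Tail-blood parasitaemia was measured 24 h after the last dose versus 4 untreated infected controls. Values are means of 2 mice.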

Compound | IC50 [1] [nM] | IC50 [2] [nM] | IC50 [3] [nM] | IC50 [4] [nM] | IC50 [5] [nM] | IC50 [6] [nM] | Ki (Procathepsin L) [nM] | IC50 (L6) [nM] | Ki (Rhodesain) [nM] | Ratio Ki [7] | solubility [8] [µg/mL] | logD at 100 µM [9] | selectivity ratio [10] | Activity [11] [%]
Nc1nc(N)nc(Nc2ccc([As]3SCC(CO)S3)cc2)n1 (stereo not given) [MELARSOPROL] | 26 | 86 | > 180 | 99 | 4 to 9 | 44 | – | – | – | – | – | – | – | –
N#CC1(NC(=O)[C@H](Cc2ccc(Cl)cc2)NC(=O)c2cnn(-c3ccc(F)cc3)n2)CC1 | – | – | – | – | 6 | – | 1520 | > 10000 | 3 | 507 | < 0.3 | 3.97 | – | –
N#Cc1ccc(C[C@H](NC(=O)c2cnn(-c3ccc(F)cc3)n2)C(=O)NC2(C#N)CC2)cc1Cl | – | – | – | – | 6 | – | 253 | > 10000 | 7 | 36 | < 0.3 | 3.63 | – | –
N=C(N)c1ccc(OCCCCCOc2ccc(C(=N)N)cc2)cc1 [PENTAMIDINE] | – | – | – | – | 9 | – | – | – | – | – | – | – | – | –
N#CC1(NC(=O)[C@H](Cc2ccccc2Cl)NC(=O)c2cnn(-c3ccc(F)cc3)n2)CC1 | – | – | – | – | – | – | – | – | 7.4 to 597 | 18 to 507 | – | – | – | –
N#CC1(NC(=O)[C@H](Cc2ccc(OC(F)(F)F)c(Cl)c2)NC(=O)c2cnn(C3CCCCC3)n2)CC1 | – | – | – | – | 6 | – | 82 | 31000 | 12 | 6.8 | 0.3 (≈ 0.572 µM) | – | 5170 | –
CC(C)C[C@H](NC(=O)c1cnn(-c2ccc(F)cc2)n1)C(=O)NC1(C#N)CC1 | – | – | – | – | 2200 | – | – | – | 23 | 18 to 507 | 42 (≈ 109 µM) | 3.3 | – | –
N#CC1(NC(=O)[C@H](Cc2ccc(Cl)c(Cl)c2)NC(=O)c2cnn(C3CC(F)(F)C3)n2)CC1 | – | – | – | – | 8 | – | 64 | 54800 | 18 | 3.6 | – | – | 6840 | 15.8
CC1CS(=O)(=O)CCN1/N=C/c1ccc([N+](=O)[O-])o1 (stereo not given) [NIFURTIMOX] | – | – | – | – | 1440 | – | – | – | – | – | – | – | – | –
N#CC1(NC(=O)[C@H](Cc2ccccc2C(F)(F)F)NC(=O)c2cnn(-c3ccc(F)cc3)n2)CC1 | – | – | – | – | – | – | – | – | 7.4 to 597 | 18 to 507 | – | – | – | –
N#CC1(NC(=O)[C@H](Cc2ccc(OC(F)(F)F)c(Cl)c2)NC(=O)c2cnn(C3CCOCC3)n2)CC1 | – | – | – | – | 13 | – | 112 | > 100000 | 18 | 6.2 | 90 (≈ 171 µM) | 3.33 | – | –
CSc1ccc(-n2ncc(C(=O)N[C@@H](Cc3ccc(OC(F)(F)F)c(Cl)c3)C(=O)NC3(C#N)CC3)n2)cc1 | – | – | – | – | 67 | – | 1120 | > 10000 | 19 | 59 | < 0.3 | – | – | –
N#CC1(NC(=O)[C@H](Cc2ccc(OCC3CC3)c(Cl)c2)NC(=O)c2cnn(-c3ccc(F)cc3)n2)CC1 | – | – | – | – | 27 to 190 | – | 181 to 314 | – | 9 to 16 | 18 to 507 | – | – | – | –
N#CC1(NC(=O)[C@H](Cc2ccc(OC(F)(F)F)c(Cl)c2)NC(=O)c2cnn(C3CC(F)(F)C3)n2)CC1 | – | – | – | – | 9 | – | 76 | 50000 | 41 | 1.5 | 2.2 (≈ 4.13 µM) | 3.89 | 5560 | –
N#CC1(NC(=O)[C@H](Cc2ccc(OC(F)(F)F)c(Cl)c2)NC(=O)c2cnn(-c3ccc(Br)cc3)n2)CC1 | – | – | – | – | 28 | – | 1080 | 7600 | 25 | 43 | < 0.3 | – | 271 | –
N#CC1(NC(=O)[C@H](Cc2ccc(OC(F)(F)F)c(Cl)c2)NC(=O)c2cnn(C3CCC3)n2)CC1 | – | – | – | – | 1 | – | 11 | 48000 | 11 | 1 | 11 (≈ 22.1 µM) | 3.88 | 48000 | –
